Source: PubChem (The Scripps Research Institute Molecular Screening Center)
A selection: hits, their analogues and other compounds. The true share with any hit is near 2.3%.
OXTR potentiator: potentiators of human oxytocin receptor; activation, % at 3 µM; 320,000 compounds, 0.061% hits; P30559; CHO-OTR cells, Fluo-8 calcium fluorescence, potentiator mode; 0% = oxytocin EC15, 100% = EC100;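 active = activation above that plate's cutoff, the mean activation of tested compounds plus 3 SD, cut at about 6.6% in these data, passing the limit was not always enough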;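 also: 100% uses oxytocin at 75 nM as the full agonist control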
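Assay system: CHO cell line stably expressing human OTR | Also added: Oxytocin at about EC15, sub-maximal agonist stimulus | Times: Compound 6 min at room temperature before oxytocin, 100 s read | Measured by: Fluo-8 intracellular calcium fluorescence, ex 470-495, em 515-575 nm | Controls: EC15 oxytocin alone as 0%, 75 nM oxytocin as 100%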
TAAR1 antagonist: human TAAR1 antagonism. Q96RJ0. CHO RD-HGA16 TAAR1, Fluo-8 calcium fluorescence, antagonist. inhibition, % at 3 µM. 360,000 compounds, 1.5% hits. AID 624466;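 active = inhibition above a per-plate cutoff, the mean inhibition of test compounds on that plate plus 3 SD, cut at about 49% in these data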;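 also: 0% = DMSO plus EC80 beta-PEA response and 100% = DMSO alone without agonist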
Target sequence (Q96RJ0 whole entry, looked up): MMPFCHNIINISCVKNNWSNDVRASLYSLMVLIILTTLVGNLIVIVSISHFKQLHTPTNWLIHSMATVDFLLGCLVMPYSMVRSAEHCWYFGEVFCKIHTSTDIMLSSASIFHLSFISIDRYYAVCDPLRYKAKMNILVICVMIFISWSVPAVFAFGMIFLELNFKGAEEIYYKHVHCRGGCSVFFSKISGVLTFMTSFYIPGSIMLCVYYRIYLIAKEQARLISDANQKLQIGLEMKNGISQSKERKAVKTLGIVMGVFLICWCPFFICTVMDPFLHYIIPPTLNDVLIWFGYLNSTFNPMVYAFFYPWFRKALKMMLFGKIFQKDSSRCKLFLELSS
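Assay system: CHO-derived RD-HGA16 cells stably expressing human TAAR1 plus Gα16. Timing: 140 s kinetic read after compound, 140 s after agonist. Technique: kinetic Fluo-8 calcium fluorescence measurement. Measure: % inhibition of agonist calcium response.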
TAAR1 ag: agonists of human TAAR1; Q96RJ0; CHO RD-HGA16 TAAR1, Fluo-8 calcium fluorescence; vehicle wells 0%, saturating PEA agonist 100%; activation, % at 3 µM; 360,000 compounds, 0.99% hits; AID 624467;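 active = activation above the mean activation of all test compounds in the run plus 3 SD, cut at about 38% in these data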
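Benchmarks: low control DMSO, high control PEA (EC100); System: CHO RD-HGA16 cells carrying human TAAR1 plus Gα16; Detection: Fluo-8 fluorescence, 5 s baseline then 140 s kinetic read; Schedule: 17-24 h plating, Fluo-8 75 min 37 °C, 30 min RT; Read-out basis: % activation from peak over basal fluorescence ratio, DMSO-to-PEA scaled.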
OXTR ag: human OXTR agonism | activation, % at 3 µM | 320,000 compounds, 0.32% hits | P30559 | CHO-OTR cells, Fluo-8 calcium fluorescence; normalized: DMSO 0%, oxytocin 100%;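 active = activation above the mean of all tested compounds plus 3 SD, cutoff set per screening run, cut at about 20% in these data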;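 also: peak over basal fluorescence ratio from a 100 s FLIPR kinetic read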
V1aR counter: counter-screen for oxytocin receptor agonists: human V1a receptor agonists. P37288. CHO-V1R cells, Fluo-8 calcium fluorescence, agonist mode; 0% DMSO, 100% 3 nM vasopressin. activation, % at 3 µM. 320,000 compounds, 0.25% hits;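 active = activation above the mean activation of all tested compounds plus 3 SD, per screening run, cut at about 20% in these data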;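 also: signal is peak over basal fluorescence ratio across a 100 second FLIPR read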
TAAR1 nonsel count: nonselective antagonism, TAAR1 counter-screen; 2,400 compounds, 77% hits; inhibition, % at 3 µM; AID 651780; shares compounds with TAAR1 antagonist; counterscreen cell line, calcium fluorescence, antagonist mode; in the data active = inhibition above about 22%;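 also: CHO-Ga16 host cells stimulated with ATP at an EC80 level; 0% = agonist EC80 plus vehicle and 100% = vehicle without agonist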
TAAR1 antag conf: human TAAR1 antagonism, confirmed; TAAR1-expressing cells, fluorescence antagonist read-out; inhibition, % at 3 µM; shares compounds with TAAR1 antagonist; 2,400 compounds, 40% hits; in the data active = inhibition above about 49%;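 also: CHO-Ga16 host cells challenged with agonist PEA near its EC80; 0% = agonist at EC80 plus vehicle and 100% = vehicle with no agonist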
Ga16 nonsel ag: counter-screen for TAAR1 antagonists: nonselective Ga16 agonists | shares compounds with TAAR1 antagonist | 2,400 compounds, 18% hits | AID 651953 | Ga16-expressing cells, calcium fluorescence, agonist counterscreen | activation, % at 3 µM; in the data active = activation above about 12%;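 also: 0% = vehicle wells and 100% = saturating stimulus response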
TAAR1 ag count: TAAR1 agonism, antagonist counter-screen | shares compounds with TAAR1 antagonist | hTAAR1 cell line, fluorescence activation, agonist mode | activation, % at 3 µM | 2,400 compounds, 2% hits; in the data active = activation above about 37%;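 also: CHO cells stably expressing TAAR1 with calcium dye readout; 0% = DMSO vehicle and 100% = full agonist response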
Numbers without * were called inactive; x = no result given.

SMILES | OXTR potentiator | TAAR1 antagonist | TAAR1 ag | OXTR ag | V1aR counter | TAAR1 nonsel count | TAAR1 antag conf | Ga16 nonsel ag | TAAR1 ag count
COc1ccc(/C=C2\CCc3ccccc3C2=O)cc1CN1CCOCC1 | -10 | -14 | 0 | -2 | 0 | x | x | x | x
O=C(COC(=O)/C=C/c1ccc(Cl)cc1)NCc1cccs1 | x | 3 | 3 | x | x | x | x | x | x
Cc1ccc(C(C)C)c(OCCNC(=O)c2ccccc2O)c1 | -17 | 58* | 2 | -2 | 3 | 17 | 40 | 3 | 3
CSc1ccc(Cn2c(C)c(C(=O)NCc3ccc(F)cc3)sc2=O)cc1 | x | 46 | 1 | x | x | x | x | x | x
c1ccc(N(c2ccccc2)c2nc(-n3ccnc3)nc(-n3ccnc3)n2)cc1 | -10 | 104* | 34 | -1 | 0 | 56* | 96* | 27* | 43*
C/C(=N\NC(=O)C1(C)CC1(Br)Br)c1cccc(NC(=O)c2ccc(C)o2)c1 (stereo unspecified) | -14 | 85* | 13 | 2 | 1 | 26* | 73* | 11 | 39*
O/C(=C\c1nc2ccccc2[nH]1)c1cccs1 | -6 | 1 | 2 | -1 | 0 | x | x | x | x
Cc1ccc(NC(=O)CN(Cc2ccco2)Cc2ccccc2O)cc1C | -8 | 52* | 3 | 3 | 4 | 24* | 45 | 5 | 7
CCc1ccc(OCCNC(=O)c2ccccc2SCc2ccc(F)cc2)cc1 | -1 | 54* | 15 | 2 | 3 | 26* | 36 | 3 | 2
C=CCn1c(=O)/c(=C/c2ccc(Cl)cc2)s/c1=C(/C#N)c1nnc2n1CCCCC2 | -6 | 50* | 13 | -1 | -1 | 27* | 32 | 8 | 2
Cc1ccc(C(c2sc3ncnn3c2O)N2CCCCC2)cc1 (stereo unspecified) | -4 | -16 | -1 | 0 | 0 | x | x | x | x
Clc1cccc(CNc2ccn3nc(-c4ccc(OCCN5CCOCC5)cc4)cc3n2)c1 | x | 69* | 33 | x | x | 44* | 71* | 23* | 23
CN(Cc1nc(-c2ccccc2)no1)C(=O)c1ccco1 | -8 | -10 | 3 | 1 | 1 | x | x | x | x
CCC(=O)N(Cc1cc2ccccc2[nH]c1=O)c1ccccc1OC | -13 | -20 | 5 | 0 | 0 | x | x | x | x
O=C(Nc1ccccc1OC(=O)c1ccc(Cl)cc1)c1ccc(Cl)cc1 | -6 | 54* | 0 | -2 | 0 | -2 | 53* | 1 | 9
CCN(CC)S(=O)(=O)c1ccc(N2CCOCC2)c(NC(=O)c2cccc(C#N)c2)c1 | -2 | 104* | -3 | 1 | 0 | 8 | 2 | 0 | 5
CCN(CC)CCNC(=O)c1ccc(Cl)c(S(=O)(=O)Nc2ccccc2OC)c1 | 2 | 9 | 8 | 2 | 0 | x | x | x | x
O=C1CC(N2CCN(c3ccc(O)cc3)CC2)C(=O)N1Cc1cccs1 (stereo unspecified) | -14 | 5 | 3 | 2 | 1 | x | x | x | x
COc1cc(-c2c(C#N)c(N)nc3c2c(C)nn3-c2ccc(C)c(C)c2)cc(OC)c1OC | -5 | 3 | 1 | 0 | 0 | x | x | x | x
COc1cc(/C=C(\C#N)c2nc3ccccc3[nH]2)cc(Br)c1OCc1ccccc1 | -9 | 60* | 8 | -1 | 0 | 47* | 56* | 8 | 5
COc1cc(/C=C2\CCC/C(=C\c3ccc(O)c(OC)c3)C2=O)ccc1O | -19 | 53* | 14 | 3 | 1 | 35* | 48 | 7 | 14
Cc1nc(SCC(=O)c2ccccc2)c(C#N)c(-c2ccco2)c1C(=O)NCc1ccco1 | -6 | 62* | 25 | 0 | 2 | 35* | 58* | 10 | 7
Cc1[nH]c2ccccc2c1C(C[N+](=O)[O-])c1ccco1 (stereo unspecified) | -8 | -4 | -2 | -1 | -1 | x | x | x | x
